Test results taken from ChEMBL document CHEMBL3525946, “Species comparison of in vivo P-glycoprotein-mediated brain efflux using mdr1a-deficient rats and mice” (Drug Metab Dispos, 2012).

What was measured:
[1] = Percentage unbound in Sprague-Dawley rat plasma at 1 uM after 5 hrs by equilibrium dialysis method; assay type: ADME, cell-free
How it was run: (§1)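 Equilibrium dialysis (12-14 kDa membrane) of plasma or brain homogenate from naïve male Sprague-Dawley rats or Crl:NMRI(Han) mice. Donor side spiked to 1 µM final; receiver phosphate buffer pH 7.4; 37°C for 5 h. Buffer phase quantified by LC-MS. Brain fu corrected for homogenate dilution to intact tissue. Mean of two independent determinations.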

[2] = Percentage unbound in Crl:NMRI(Han) mouse plasma at 1 uM after 5 hrs by equilibrium dialysis method; assay type: ADME, cell-free; how it was run: as §1
[3] = Total brain to plasma partition coefficient of the compound in wild type Sprague-Dawley rat expressing Abcb1a at 6 mg/kg/day administered through continuous minipump treatment for 3 days; assay type: ADME, organism-based; details: brain and plasma, other: continuous minipump
How it was run: (§2)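 Kp is total brain concentration divided by total plasma concentration at steady state. Measured after a 3-day subcutaneous osmotic minipump infusion in mdr1a-deficient or wild-type rats or mice, n=3-5. Concentrations determined by UPLC-MS in plasma and in whole-brain homogenate (70% acetonitrile). Mean ± SEM.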

[4] = Total brain to plasma partition coefficient of the compound in mdr1a-deficient mouse at 3 mg/kg/day administered through continuous minipump treatment for 3 days; assay type: ADME, organism-based; details: other: continuous minipump; how it was run: as §2
[5] = Total drug level in wild type Sprague-Dawley rat brain expressing Abcb1a at 6 mg/kg/day administered through continuous minipump treatment for 3 days by UPLC-MS analysis; assay type: ADME, organism-based; details: other: continuous minipump, read-out: Drug uptake
How it was run: (§3)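 Subcutaneous osmotic minipump infusion for 3 days to steady state, implanted under isoflurane (rats 10 µl/h, mice 1 µl/h). Mdr1a-deficient (SD-Abcb1a knockout rats; Crl:CF1-Abcb1a mutant mice) and wild-type animals, n=3-5 per group. After decapitation, EDTA plasma and whole brain (homogenized 1:4 in 70% acetonitrile) were precipitated with internal standard. Parent and metabolites quantified by UPLC-MS. Mean ± SEM.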

[6] = Percentage unbound in Sprague-Dawley rat brain at 1 uM after 5 hrs by equilibrium dialysis method; assay type: ADME, tissue-based; how it was run: as §1
[7] = Total plasma concentration in wild type Crl:CF1 mouse expressing Abcb1a mutant at 3 mg/kg/day administered through continuous minipump treatment for 3 days by UPLC-MS analysis; assay type: ADME, organism-based; details: other: continuous minipump; how it was run: as §3
[8] = Unbound brain to plasma partition coefficient of the compound in mdr1a-deficient rat at 6 mg/kg/day administered through continuous minipump treatment for 3 days; assay type: ADME, organism-based; details: other: continuous minipump, read-out: K(p,uu,brain)
How it was run: (§4)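 Kp,uu is (Cbrain,total × fu,brain)/(Cplasma,total × fu,plasma). Total concentrations were measured at steady state after a 3-day subcutaneous minipump infusion in knockout or wild-type animals. Species-matched free fractions came from 5 h, 37°C equilibrium dialysis at 1 µM in naïve plasma and brain homogenate.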

[9] = Unbound brain to plasma partition coefficient of the compound in wild type Crl:CF1 mouse expressing Abcb1a mutant at 3 mg/kg/day administered through continuous minipump treatment for 3 days; assay type: ADME, organism-based; details: other: continuous minipump, read-out: K(p,uu,brain); how it was run: as §4
[10] = Total drug level in wild type Crl:CF1 mouse brain expressing Abcb1a mutant at 3 mg/kg/day administered through continuous minipump treatment for 3 days by UPLC-MS analysis; assay type: ADME, organism-based; details: other: continuous minipump, read-out: Drug uptake; how it was run: as §3
[11] = Total plasma concentration in wild type Sprague-Dawley rat expressing Abcb1a at 6 mg/kg/day administered through continuous minipump treatment for 3 days by UPLC-MS analysis; assay type: ADME, organism-based; details: other: continuous minipump; how it was run: as §3
[12] = Total drug level in mdr1a-deficient mouse brain at 3 mg/kg/day administered through continuous minipump treatment for 3 days by UPLC-MS analysis; assay type: ADME, organism-based; details: other: continuous minipump, read-out: Drug uptake; how it was run: as §3
[13] = Total brain to plasma partition coefficient of the compound in mdr1a-deficient rat at 6 mg/kg/day administered through continuous minipump treatment for 3 days; assay type: ADME, organism-based; details: brain and plasma, other: continuous minipump; how it was run: as §2
[14] = Percentage unbound in Crl:NMRI(Han) mouse brain at 1 uM after 5 hrs by equilibrium dialysis method; assay type: ADME, tissue-based; how it was run: as §1
[15] = Total brain to plasma partition coefficient of the compound in wild type Crl:CF1 mouse expressing Abcb1a mutant at 3 mg/kg/day administered through continuous minipump treatment for 3 days; assay type: ADME, organism-based; details: other: continuous minipump; how it was run: as §2
[16] = Unbound brain to plasma partition coefficient of the compound in wild type Sprague-Dawley rat expressing Abcb1a at 6 mg/kg/day administered through continuous minipump treatment for 3 days; assay type: ADME, organism-based; details: other: continuous minipump, read-out: K(p,uu,brain); how it was run: as §4
[17] = Total plasma concentration in mdr1a-deficient Sprague-Dawley rat at 6 mg/kg/day administered through continuous minipump treatment for 3 days by UPLC-MS analysis; assay type: ADME, organism-based; details: other: continuous minipump; how it was run: as §3
[18] = Total plasma concentration in mouse at 3 mg/kg/day administered through continuous minipump treatment for 3 days by UPLC-MS analysis; assay type: ADME, organism-based; details: other: continuous minipump; how it was run: as §3
[19] = Unbound brain to plasma partition coefficient of the compound in mdr1a-deficient mouse at 3 mg/kg/day administered through continuous minipump treatment for 3 days; assay type: ADME, organism-based; details: other: continuous minipump, read-out: K(p,uu,brain); how it was run: as §4
[20] = Total drug level in mdr1a-deficient rat brain at 6 mg/kg/day administered through continuous minipump treatment for 3 days by UPLC-MS analysis; assay type: ADME, organism-based; details: other: continuous minipump, read-out: Drug uptake; how it was run: as §3

Row | Structure (SMILES) | fraction unbound at 5 h, 1 µM [1] | fraction unbound at 5 h, 1 µM [2] | Kp at 72 h [3] | Kp at 72 h [4] | concentration at 72 h [5] | fraction unbound at 5 h, 1 µM [6] | concentration at 72 h [7] | Kp uu at 72 h [8] | Kp uu at 72 h [9] | concentration at 72 h [10] | concentration at 72 h [11] | concentration at 72 h [12] | Kp at 72 h [13] | fraction unbound at 5 h, 1 µM [14] | Kp at 72 h [15] | Kp uu at 72 h [16] | concentration at 72 h [17] | concentration at 72 h [18] | Kp uu at 72 h [19] | concentration at 72 h [20]
1 | Cc1nc2n(c(=O)c1CCN1CCC(c3noc4cc(F)ccc34)CC1)CC(O)CC2 (configuration not stated) | 0.2 | 0.54 |  |  |  |  |  |  |  |  |  |  |  |  |  |  |  |  |  | 
2 | O=C1CCc2ccc(OCCCCN3CCN(c4cccc(Cl)c4Cl)CC3)cc2N1 [ARIPIPRAZOLE] | 0.001 | 0.002 | 0.19 | 1.3 | 3 ng/g | 0.001 | 51 ng/mL | 0.64 | 0.25 | 25 ng/g | 18 ng/mL | 41 ng/g | 0.64 | 0.001 | 0.49 | 0.19 | 22 ng/mL | 32 ng/mL | 0.64 | 14 ng/g
